“And” between values parts separate entries of the source, which are not always exact repeats. Equal values may be shown once.
How the values were obtained:
HEK-293T = assay: Multiplex assay against HEK293T; format: toxicity, cell-based; details: human, number of replicates 2
Procedure, shortened: (§1)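 At seeding, live cells were stained with Hoechst33342, BioTracker Green Microtubule Cytoskeleton Dye, MitoTracker Red and Annexin V Alexa Fluor 680. After compound addition they were imaged on a CQ1 microscope at 37°C and 5% CO2, and CellPathfinder machine-learning gating sorted them into Hoechst high-intensity objects or normal cells, with normal cells further split into healthy, pyknosed or fragmented nuclei and pyknosed cells into mitotic or apoptotic. Tubulin, mitochondrial-mass and membrane-permeability phenotypes are given as per cents of cells with healthy nuclei.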

U2OS = assay: Multiplex assay against U2OS; format: toxicity, cell-based; details: human, number of replicates 2; procedure, shortened: as §1
[1] = 24 h, 1 µM, compound concentration 1 uM
[2] = 24 h, 10 µM, compound concentration 10 uM
[3] = 48 h, 1 µM, compound concentration 1 uM
[4] = 48 h, 10 µM, compound concentration 10 uM
[5] = 12 h, 1 µM, compound concentration 1 uM
[6] = 12 h, 10 µM, compound concentration 10 uM

Cn1c(Nc2c(Cl)cccc2Cl)nc2ccc3nc[nH]c(=O)c3c21
Population Mitochondria Different-Phenotype (%) (HEK-293T; [1]): 6% and 1%
Population Mitotic Cells (%) (HEK-293T; [1]): 27% and 60%
Population Normal (%) (HEK-293T; [1]): 89% and 92%
Population Pyknosed Nuclei (%) (HEK-293T; [1]): 14% and 10%
Population Tubulin-Different-Phenotype (%) (HEK-293T; [1]): 24% and 13%
Total Cell Count (HEK-293T; [1]): 675 and 1010
Population Apoptotic (%) (HEK-293T; [2]): 21% and 17%
Population Fragmented Nuclei (%) (HEK-293T; [2]): 2%
Population Healthy Nuclei (%) (HEK-293T; [2]): 85% and 81%
Population Hoechst High Intensity Objects (%) (HEK-293T; [2]): 3%
Population Membrane Permeable-Phenotype (%) (HEK-293T; [2]): 2%
Population Mitochondria Different-Phenotype (%) (HEK-293T; [2]): 4% and 3%
Population Mitotic Cells (%) (HEK-293T; [2]): 78% and 82%
Population Normal (%) (HEK-293T; [2]): 96%
Population Pyknosed Nuclei (%) (HEK-293T; [2]): 12% and 15%
Population Tubulin-Different-Phenotype (%) (HEK-293T; [2]): 16% and 18%
Total Cell Count (HEK-293T; [2]): 1151 and 1278
Population Apoptotic (%) (HEK-293T; [3]): 36% and 15%
Population Fragmented Nuclei (%) (HEK-293T; [3]): 12% and 15%
Population Healthy Nuclei (%) (HEK-293T; [3]): 81% and 80%
Population Hoechst High Intensity Objects (%) (HEK-293T; [3]): 10% and 8%
Population Membrane Permeable-Phenotype (%) (HEK-293T; [3]): 2% and 3%
Population Mitochondria Different-Phenotype (%) (HEK-293T; [3]): 1% and 0%
Population Mitotic Cells (%) (HEK-293T; [3]): 63% and 84%
Population Normal (%) (HEK-293T; [3]): 89% and 91%
Population Pyknosed Nuclei (%) (HEK-293T; [3]): 5% and 4%
Population Tubulin-Different-Phenotype (%) (HEK-293T; [3]): 4% and 5%
Total Cell Count (HEK-293T; [3]): 1439 and 2070
Population Apoptotic (%) (HEK-293T; [4]): 19% and 27%
Population Fragmented Nuclei (%) (HEK-293T; [4]): 4%
Population Healthy Nuclei (%) (HEK-293T; [4]): 79% and 76%
Population Hoechst High Intensity Objects (%) (HEK-293T; [4]): 3%
Population Membrane Permeable-Phenotype (%) (HEK-293T; [4]): 4%
Population Mitochondria Different-Phenotype (%) (HEK-293T; [4]): 3%
Population Mitotic Cells (%) (HEK-293T; [4]): 80% and 72%
Population Normal (%) (HEK-293T; [4]): 96%
Population Pyknosed Nuclei (%) (HEK-293T; [4]): 16% and 18%
Population Tubulin-Different-Phenotype (%) (HEK-293T; [4]): 16% and 24%
Total Cell Count (HEK-293T; [4]): 1576 and 1527
Population Apoptotic (%) (U2OS; [5]): 40% and 66%
Population Healthy Nuclei (%) (U2OS; [5]): 64% and 87%
Population Hoechst High Intensity Objects (%) (U2OS; [5]): 0%
Population Membrane Permeable-Phenotype (%) (U2OS; [5]): 0% and 1%
Population Mitochondria Different-Phenotype (%) (U2OS; [5]): 0%
Population Mitotic Cells (%) (U2OS; [5]): 60% and 33%
Population Normal (%) (U2OS; [5]): 100%
Population Pyknosed Nuclei (%) (U2OS; [5]): 10% and 7%
Population Tubulin-Different-Phenotype (%) (U2OS; [5]): 100% and 96%
Population Apoptotic (%) (U2OS; [6]): 66% and 52%
Population Healthy Nuclei (%) (U2OS; [6]): 59% and 84%
Population Hoechst High Intensity Objects (%) (U2OS; [6]): 0%
Population Membrane Permeable-Phenotype (%) (U2OS; [6]): 0% and 1%
Population Mitochondria Different-Phenotype (%) (U2OS; [6]): 0% and 1%
Population Mitotic Cells (%) (U2OS; [6]): 33% and 47%
Population Normal (%) (U2OS; [6]): 100% and 99%
Population Pyknosed Nuclei (%) (U2OS; [6]): 11% and 10%
Population Tubulin-Different-Phenotype (%) (U2OS; [6]): 56% and 81%
Population Apoptotic (%) (U2OS; [1]): 50% and 53%
Population Healthy Nuclei (%) (U2OS; [1]): 62% and 87%
Population Hoechst High Intensity Objects (%) (U2OS; [1]): 0%
Population Membrane Permeable-Phenotype (%) (U2OS; [1]): 0% and 2%
Population Mitochondria Different-Phenotype (%) (U2OS; [1]): 2% and 0%
Population Mitotic Cells (%) (U2OS; [1]): 50% and 46%
Population Normal (%) (U2OS; [1]): 100%
Population Pyknosed Nuclei (%) (U2OS; [1]): 10% and 8%
Population Tubulin-Different-Phenotype (%) (U2OS; [1]): 100% and 95%
Population Apoptotic (%) (U2OS; [2]): 75% and 45%
Population Healthy Nuclei (%) (U2OS; [2]): 55% and 78%
Population Hoechst High Intensity Objects (%) (U2OS; [2]): 1% and 0%
Population Membrane Permeable-Phenotype (%) (U2OS; [2]): 2%
Population Mitochondria Different-Phenotype (%) (U2OS; [2]): 0%
Population Mitotic Cells (%) (U2OS; [2]): 25% and 54%
Population Normal (%) (U2OS; [2]): 98% and 100%
Population Pyknosed Nuclei (%) (U2OS; [2]): 11% and 13%
Population Tubulin-Different-Phenotype (%) (U2OS; [2]): 68% and 77%
Population Apoptotic (%) (U2OS; [3]): 56% and 75%
Population Healthy Nuclei (%) (U2OS; [3]): 58% and 89%
Population Hoechst High Intensity Objects (%) (U2OS; [3]): 0%
Population Membrane Permeable-Phenotype (%) (U2OS; [3]): 0% and 1%
Population Mitochondria Different-Phenotype (%) (U2OS; [3]): 0%
Population Mitotic Cells (%) (U2OS; [3]): 43% and 25%
Population Normal (%) (U2OS; [3]): 100% and 99%
Population Pyknosed Nuclei (%) (U2OS; [3]): 20% and 7%
Population Tubulin-Different-Phenotype (%) (U2OS; [3]): 100% and 97%
Population Apoptotic (%) (U2OS; [4]): 75% and 67%
Population Healthy Nuclei (%) (U2OS; [4]): 21% and 58%
Population Hoechst High Intensity Objects (%) (U2OS; [4]): 1% and 0%
Population Membrane Permeable-Phenotype (%) (U2OS; [4]): 5% and 10%
Population Mitochondria Different-Phenotype (%) (U2OS; [4]): 5% and 2%
Population Mitotic Cells (%) (U2OS; [4]): 24% and 32%
Population Normal (%) (U2OS; [4]): 98% and 99%
Population Pyknosed Nuclei (%) (U2OS; [4]): 34% and 28%
Population Tubulin-Different-Phenotype (%) (U2OS; [4]): 61% and 74%

— ChEMBL document CHEMBL5303300, “EUbOPEN Chemogenomics Library - Multiplex” (2023)
